Data from ChEMBL document CHEMBL1153315, “Porphyrins containing nitric oxide donors: Synthesis and cancer cell-oriented NO release” (Bioorg Med Chem Lett, 2009).
Active and inactive are the calls of the source. No cut-off for these calls is given here.

Columns and labels:
[1] = test system: MCF7; assay: Cytotoxicity against human MCF7 after 72 hrs by MTT assay; format: functional, cell-based; conditions: MCF7, 72 h
In short: (§1)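 Cells seeded at 1×10^3 per well in medium, preincubated 24 h at 37 °C in 5% CO2, then test drug added in medium to quadruplicate wells for 72 h. MTT ([…] in complete medium) added for 4 h; formazan dissolved in DMSO buffered with glycine-NaCl (pH 10.5); absorbance at 570 nm. IC50 taken as concentration giving 50% loss of viability; means of three experiments.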

[2] = test system: Bel-7402; assay: Cytotoxicity against human Bel7402 after 72 hrs by MTT assay; format: functional, cell-based; conditions: Bel-7402, 72 h; in short: as §1
[3] = test system: Bel-7402; assay: Cytotoxicity against human Bel7402 cells at 1.4 umol/L after 72 hrs by MTT assay; format: functional, cell-based
In short: (§2)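 BEL-7402 (liver cancer) and L-02 (liver normal) cells seeded at 1×10^3 per well, preincubated 24 h at 37 °C, 5% CO2, exposed to 1.4 μmol/L compound in quadruplicate wells for 72 h. Viability by MTT (4 h), formazan dissolved in glycine-NaCl-buffered DMSO, read at 570 nm. One-way ANOVA with LSD multiple comparisons, P < 0.05.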

[4] = Induction of NO release in phosphate buffer containing L-cysteine at pH 7.4 by Griess assay; format: physicochemical
In short: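 Compound at 0.2 mM in 0.1 M phosphate buffer pH 7.4 mixed 1:1 with fresh 3.6 mM L-cysteine in the same buffer; incubated 1.5 h at 37 °C without air, then exposed to air 10 min at 25 °C. Griess reagent added, absorbance at 540 nm after 10 min; nitrite from sodium nitrite standard curve (0–100 µM); % of 1 mol NO/mol theoretical, n = 3.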

[5] = Induction of NO release in PBS at pH 7.4 by Griess assay; format: physicochemical; conditions: buffer
In short: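 Compound at 2 mM in 0.1 M phosphate buffer pH 7.4, no L-cysteine, incubated 1.5 h at 37 °C without air, then 10 min air at 25 °C. Nitrite measured by Griess reagent (sulfanilamide/N-naphthylethylenediamine), absorbance at 540 nm against a 0–100 µM sodium nitrite curve; expressed as % of 1 mol NO/mol theoretical release, n = 3.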

[6] = Cytotoxicity against human L02 cells at 1.4 umol/L after 72 hrs by MTT assay; format: cell-based; conditions: l02, 72 h, 1.4 µM; in short: as §2
[7] = test system: Bel-7402; assay: Induction of NO release in human Bel7402 cells assessed as decrease in absorbance at 100 umol/L after 30 mins by spectrophotometry; format: functional, cell-based
In short: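 BEL-7402 cells grown in 24-well plates at 37 °C, 5% CO2 to at least 70% confluency; medium replaced with medium containing 100 µmol/L compound. After 0 and 30 min at 37 °C, the drug-containing medium was removed and its absorbance measured by UV–vis spectrophotometry.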

O=c1[nH]cc(F)c(=O)[nH]1 [FLUOROURACIL]
IC50 [1]: 4.7 µM | IC50 [2]: 4.3 µM

Cc1ccc(-c2c3nc(c(-c4ccc(C)cc4)c4ccc([nH]4)c(-c4ccc(OCCCO[N+](=O)[O-])cc4)c4nc(c(-c5ccc(C)cc5)c5ccc2[nH]5)C=C4)C=C3)cc1
IC50 [1]: 46 µM | Activity [3]: Active | Activity [4]: 6.25% | IC50 [2]: 1.4 µM | Activity [5]: 1.1%

C1=Cc2nc1c(-c1ccccc1)c1nc(c(-c3ccccc3)c3ccc([nH]3)c(-c3ccccc3)c3ccc([nH]3)c2-c2ccccc2)C=C1 [TETRAPHENYLPORPHYRIN]
IC50 [1]: 245 µM | IC50 [2]: 350 µM

O=Cc1ccc(OCCCO[N+](=O)[O-])cc1
Activity [6]: Toxic

O=Cc1ccc(OCCO[N+](=O)[O-])cc1
Activity [6]: Toxic

O=[N+]([O-])OCCCOc1ccc(-c2c3nc(c(-c4ccccc4)c4ccc([nH]4)c(-c4ccccc4)c4nc(c(-c5ccccc5)c5ccc2[nH]5)C=C4)C=C3)cc1
IC50 [1]: 30 µM | Activity [3]: Active | Activity [4]: 3.95% | IC50 [2]: 3 µM | Activity [5]: 0.47%

Cc1ccc(-c2c3nc(c(-c4ccc(C)cc4)c4ccc([nH]4)c(-c4ccc(OCCO[N+](=O)[O-])cc4)c4nc(c(-c5ccc(C)cc5)c5ccc2[nH]5)C=C4)C=C3)cc1
IC50 [1]: 55 µM | Activity [3]: Active | Activity [4]: 3.12% | IC50 [2]: 1.8 µM | Activity [5]: 0.55%

O=[N+]([O-])OCCOc1ccc(-c2c3nc(c(-c4ccccc4)c4ccc([nH]4)c(-c4ccccc4)c4nc(c(-c5ccccc5)c5ccc2[nH]5)C=C4)C=C3)cc1
Activity [7]: Active | IC50 [1]: 8.7 µM | Activity [3]: Active | Activity [4]: 5.67% | IC50 [2]: 0.8 µM | Activity [5]: 0.43%
